Experimental data from ChEMBL document CHEMBL1123621, “Total synthesis and biological evaluation of structural analogues of compactin and dihydromevinolin” (J Med Chem, 1987).

Target: T1, 3-hydroxy-3-methylglutaryl-coenzyme A reductase (Rattus norvegicus, UniProt P51639)
T1 sequence (P51639 whole entry): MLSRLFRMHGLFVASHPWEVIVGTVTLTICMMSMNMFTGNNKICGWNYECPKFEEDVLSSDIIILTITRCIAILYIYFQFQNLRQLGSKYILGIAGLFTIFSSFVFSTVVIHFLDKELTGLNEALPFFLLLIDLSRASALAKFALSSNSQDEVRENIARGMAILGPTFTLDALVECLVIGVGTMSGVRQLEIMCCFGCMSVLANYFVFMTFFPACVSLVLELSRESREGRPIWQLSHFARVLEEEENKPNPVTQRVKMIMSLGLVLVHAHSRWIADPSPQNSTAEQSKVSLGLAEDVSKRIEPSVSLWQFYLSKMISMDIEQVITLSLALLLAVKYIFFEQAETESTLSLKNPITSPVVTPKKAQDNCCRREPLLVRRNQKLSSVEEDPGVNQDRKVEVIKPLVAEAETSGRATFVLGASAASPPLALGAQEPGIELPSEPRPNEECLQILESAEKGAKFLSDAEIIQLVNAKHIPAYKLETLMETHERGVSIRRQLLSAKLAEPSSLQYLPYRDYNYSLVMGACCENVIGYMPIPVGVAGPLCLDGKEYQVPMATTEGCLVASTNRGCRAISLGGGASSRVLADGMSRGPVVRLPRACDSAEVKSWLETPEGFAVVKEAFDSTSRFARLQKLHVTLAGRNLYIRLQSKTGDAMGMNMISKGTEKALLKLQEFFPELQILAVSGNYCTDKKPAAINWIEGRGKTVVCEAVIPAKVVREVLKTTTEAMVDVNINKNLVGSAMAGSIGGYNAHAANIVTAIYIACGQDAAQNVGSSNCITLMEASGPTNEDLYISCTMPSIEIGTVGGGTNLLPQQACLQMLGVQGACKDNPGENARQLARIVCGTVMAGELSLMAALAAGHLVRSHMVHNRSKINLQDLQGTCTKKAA
Assay: Binding affinity against HMG-CoA reductase in rat liver microsomes
Set-up: species or system Microsome
Conditions: not given
Procedure, shortened: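 Rat liver microsomes (Edwards preparation, stored at -78 °C), 1.3 mg (0.068 mg protein) per 500 μL assay; 150 mM phosphate pH 6.8, 180 mM KCl, 16 mM Na2EDTA, 9 mM DTT, 10.0 mM glucose 6-phosphate, 2.1 mM NADP, 2 U G6P dehydrogenase, 20 μM (R,S)-[3-14C]HMG-CoA; lactones preincubated 30 min at 37 °C for ring opening; inhibitors in DMSO; KOH stop; four concentrations in duplicate; I50 extrapolated from %inhibition vs log concentration.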

Row | SMILES | Ki
1 | CC[C@H](C)C(=O)O[C@H]1CCC=C2C=C[C@H](C)[C@H](CC[C@@H]3C[C@@H](O)CC(=O)O3)[C@H]21 [MEVASTATIN] | 0.0014 µM

Target: T1, 3-hydroxy-3-methylglutaryl-coenzyme A reductase
Assay: Inhibition of HMG-CoA reductase in rat liver microsomes
Set-up: species or system Microsome
Conditions: read-out: I50
Procedure, shortened: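 Rat liver microsomes (0.068 mg protein) in 150 mM phosphate pH 6.8, 180 mM KCl, 16 mM EDTA, 9 mM DTT, 10.0 mM glucose 6-phosphate, 2.1 mM NADP, G6P dehydrogenase, 20 μM (R,S)-[3-14C]HMG-CoA. Lactones were preincubated 30 min at 37 °C for ring opening. Inhibitors were given in DMSO. Reaction stopped with KOH; initial mevalonate rate measured. Four concentrations over four log units, in duplicate; I50 extrapolated from %inhibition vs log concentration.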

Row | IC50 | SMILES
2 | 0.013 µM | CC[C@H](C)C(=O)O[C@H]1CCC=C2C=C[C@H](C)[C@H](CC[C@@H]3C[C@@H](O)CC(=O)O3)[C@H]21 [MEVASTATIN]
3 | 0.032 µM | CC[C@H](C)C(=O)O[C@H]1CCC=C2C=C[C@H](C)[C@H](CCC(=O)C[C@@H](O)CC(=O)O)[C@H]21
4 | 2 µM | CC[C@H](C)C(=O)O[C@H]1CCC=C2C=C[C@H](C)[C@H](CC[C@H]3C[C@@H](O)CC(=O)O3)C21 (some centres not stated)
5 | 110 µM | CC[C@H](C)C(=O)O[C@@H]1CCC=C2C=C[C@@H](C)[C@@H](COC(=O)CCCC(=O)O)[C@@H]21
6 | 4 µM | CC[C@H](C)C(=O)O[C@H]1CCC=C2C=C[C@H](C)[C@H](CC[C@@H]3C[C@H](O)CC(=O)O3)C21 (some centres not stated)
7 | 0.63 µM | CC[C@H](C)C(=O)O[C@H]1CCC=C2C=C[C@H](C)[C@H](/C=C/C(=O)C[C@@H](O)CC(=O)O)[C@H]21
8 | > 25 µM | CC[C@H](C)C(=O)O[C@@H]1CCC=C2C=C[C@@H](C)[C@@H](COC(=O)C[C@@H](O)CC(=O)O)[C@@H]21
9 | 10 µM | CC[C@H](C)C(=O)O[C@@H]1CCC=C2C=C[C@@H](C)[C@@H](CC[C@@H]3C[C@@H](O)CC(=O)O3)[C@@H]21

The next lines start with the compound.

Row | SMILES | IC50
10 | CC[C@H](C)C(=O)O[C@H]1C[C@@H](C)C[C@@H]2C=C[C@H](C)[C@H](/C=C/C(=O)C[C@@H](O)CC(=O)O)C12 (some centres not stated) | 0.32 µM
11 | CC[C@H](C)C(=O)O[C@H]1CCC=C2C=C[C@H](C)[C@H](CC[C@H]3C[C@H](O)CC(=O)O3)C21 (some centres not stated) | 2 µM
12 | CC[C@H](C)C(=O)O[C@@H]1CCC=C2C=C[C@@H](C)[C@@H](COC(=O)C[C@H](O)CC(=O)O)[C@@H]21 | 25 µM
13 | CC[C@H](C)C(=O)O[C@@H]1CCC=C2C=C[C@@H](C)[C@@H](CC[C@H]3C[C@@H](O)CC(=O)O3)[C@@H]21 | 79 µM
14 | CC[C@H](C)C(=O)O[C@H]1C[C@@H](C)C[C@@H]2C=C[C@H](C)[C@H](CC[C@@H]3C[C@@H](O)CC(=O)O3)C12 (some centres not stated) | 0.0016 µM
15 | CC[C@H](C)C(=O)O[C@H]1CCC=C2C=C[C@H](C)[C@H](COC(=O)C[C@H](O)CC(=O)O)[C@H]21 | 5 µM
16 | CC[C@H](C)C(=O)O[C@H]1CCC=C2C=C[C@H](C)[C@H](COC(=O)CCCC(=O)O)C21 (some centres not stated) | 7.1 µM
17 | CC[C@H](C)C(=O)O[C@H]1CCC=C2C=C[C@H](C)[C@H](COC(=O)C[C@@H](O)CC(=O)O)[C@H]21 | 0.63 µM
